ChEMBL document CHEMBL1155343, “Discovery of N-(3-(morpholinomethyl)-phenyl)-amides as potent and selective CB2 agonists” (Bioorg Med Chem Lett, 2009)
“Also recorded” adds a separate entry of the source. Active and inactive are the calls of the source.

How the values were obtained:
Cannabinoid receptor 1 = Cannabinoid receptor 1 (Homo sapiens, UniProt P21554); assay: Displacement of [3H]CP-55940 from human CB1 receptor expressed in CHO cells; assay type: cell-based
Outline: (§1)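 Ki values are geometric means of at least three separate determinations. Selectivity is expressed as the ratio of the CB1 Ki to the CB2 Ki.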

Cannabinoid receptor 2 [1] = target: T1, Cannabinoid receptor 2 (Homo sapiens, UniProt P34972); assay: Displacement of [3H]CP-55940 from human CB2 receptor expressed in CHO cells; assay type: cell-based; outline: as §1
Cannabinoid receptor 2 [2] = target: T1, Cannabinoid receptor 2; assay: Agonist activity at human CB2 receptor expressed in CHO cells by [35S]GTPgammaS binding assay; assay type: functional, cell-based
Outline: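 [35S]GTPγS binding with membranes from transfected CHO cells expressing CB2. EC50 values are geometric means of at least three separate determinations.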

[3] = Metabolic stability in rat liver microsomes after 30 mins; assay type: ADME, Microsome; settings: read-out: Stability
Outline: (§2)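 Compounds incubated with liver microsomes for 30 min. Read-out is percent of parent compound remaining.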

[4] = Metabolic stability in human liver microsomes after 30 mins; assay type: ADME, Microsome; settings: read-out: Stability; outline: as §2
Mus musculus [5] = assay: Toxicity in mouse hind paw incision model assessed as behavioral effects at 3 mg/kg, ip; assay type: organism-based; parameters: dose 3 mg/kg, route intraperitoneal; settings: in vivo
Homo sapiens = species on record: Homo sapiens; assay: Selectivity ratio, Ki for human CB1 receptor to Ki for human CB2 receptor; outline: as §1
Mus musculus [6] = assay: Antiallodynic activity in mouse hind paw incision model of post-operative pain assessed as hind paw withdrawal threshold at 10 mg/kg, ip; assay type: functional, organism-based; parameters: dose 10 mg/kg
Mus musculus [7] = assay: Antiallodynic activity in mouse hind paw incision model of post-operative pain assessed as hind paw withdrawal threshold at 3 mg/kg, ip; assay type: functional, organism-based; parameters: dose 3 mg/kg
Mus musculus [8] = assay: Antiallodynic activity in po dosed mouse hind paw incision model of post-operative pain assessed as hind paw withdrawal threshold; assay type: functional, organism-based
Mus musculus [9] = assay: Toxicity in mouse hind paw incision model assessed as behavioral effects at 10 mg/kg, ip; assay type: organism-based; parameters: dose 10 mg/kg, route intraperitoneal; settings: in vivo

Cannabinoid receptor 1, sequence (P21554 whole entry): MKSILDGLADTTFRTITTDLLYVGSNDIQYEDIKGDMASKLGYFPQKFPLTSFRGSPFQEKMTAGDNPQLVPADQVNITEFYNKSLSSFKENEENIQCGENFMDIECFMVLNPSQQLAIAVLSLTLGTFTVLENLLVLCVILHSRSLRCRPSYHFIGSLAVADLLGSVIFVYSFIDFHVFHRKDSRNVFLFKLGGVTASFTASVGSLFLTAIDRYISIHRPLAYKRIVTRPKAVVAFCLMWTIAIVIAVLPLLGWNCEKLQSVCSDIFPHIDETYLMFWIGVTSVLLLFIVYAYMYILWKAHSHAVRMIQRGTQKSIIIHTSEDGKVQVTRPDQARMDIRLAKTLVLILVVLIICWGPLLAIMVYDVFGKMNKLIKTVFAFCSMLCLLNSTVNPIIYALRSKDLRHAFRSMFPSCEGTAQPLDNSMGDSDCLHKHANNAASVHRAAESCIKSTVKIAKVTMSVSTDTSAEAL
T1 sequence (P34972 whole entry): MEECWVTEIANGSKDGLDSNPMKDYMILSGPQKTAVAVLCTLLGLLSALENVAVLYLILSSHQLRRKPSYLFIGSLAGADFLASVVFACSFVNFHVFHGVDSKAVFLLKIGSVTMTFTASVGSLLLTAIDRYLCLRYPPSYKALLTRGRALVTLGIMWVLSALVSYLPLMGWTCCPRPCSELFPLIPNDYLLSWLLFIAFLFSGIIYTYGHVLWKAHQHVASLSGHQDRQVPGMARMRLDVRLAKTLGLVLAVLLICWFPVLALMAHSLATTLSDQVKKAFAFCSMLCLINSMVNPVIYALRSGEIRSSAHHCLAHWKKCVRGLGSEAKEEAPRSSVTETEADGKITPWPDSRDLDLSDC

Compound	Activity (Cannabinoid receptor 1) [%]	Ki (Cannabinoid receptor 2 [1]) [nM]	EC50 (Cannabinoid receptor 2 [2]) [nM]	remaining at 0.5 h [3] [%]	remaining at 0.5 h [4] [%]	Activity (Mus musculus [5])	Ki (Cannabinoid receptor 1) [nM]	Ratio Ki (Homo sapiens)	Activity (Mus musculus [6])	Activity (Mus musculus [7])	Activity (Mus musculus [8])	Activity (Mus musculus [9])
CCC(C)(C)C(=O)Nc1cc(CN2CCOCC2)c(C)cc1C	18	530	500	42	61	–	–	–	–	–	–	–
CCC(C)(C)C(=O)Nc1cc(CN2CCOCC2)c(C)cc1F	10	120	200	20	57	–	–	–	–	–	–	–
CN1CC[C@]23c4c5ccc(O)c4O[C@H]2[C@@H](O)C=C[C@H]3[C@H]1C5 [MORPHINE]	–	–	–	–	–	Not Active	–	–	–	–	–	–
Cc1ccc(C(=O)NC2C(C)(C)[C@@H]3CC[C@@]2(C)C3)cc1CCC(=O)N1CCOCC1 (some centres not stated)	–	83	–	–	–	–	1700	20	–	–	–	–
CC(C(=O)Nc1ccc2c(c1)C(N1CCOCC1)CCC2)(C(F)(F)F)C(F)(F)F (single isomer, unassigned)	–	2.3	3.6	–	–	–	1300	–	–	–	–	–
Cc1ccc(C(=O)NC2C(C)(C)[C@@H]3CC[C@@]2(C)C3)cc1N1CCOCC1 (some centres not stated)	–	300	–	–	–	–	9000	30	–	–	–	–
Cc1ccc(C(=O)NC2C(C)(C)[C@@H]3CC[C@@]2(C)C3)cc1CCCN1CCOCC1 (some centres not stated)	–	62	110	–	–	–	2100	34	–	–	–	–
Cc1ccc(NC(=O)C2CCCCC2C)cc1CN1CCOCC1 (configuration not stated)	–	70	76	2.2	38	–	1600	23	–	–	–	–
Cc1cc(F)c(NC(=O)C2CCCCC2C)cc1CN1CCOCC1 (configuration not stated)	31	37	49	15	36	–	–	–	–	–	–	–
Cc1ccc(C(=O)NC2C(C)(C)[C@@H]3CC[C@@]2(C)C3)cc1S(=O)(=O)N1CCOCC1 (some centres not stated)	–	3.9	6.6	–	–	–	130	31	–	–	–	–
CCC(C)(C)C(=O)Nc1ccc(C)c(CN2CCOCC2)c1	4	120	110	29	56	–	–	–	–	–	–	–
Cc1ccc(C(=O)NC2C3(C)CCC(C3)C2(C)C)cc1CC(=O)N1CCOCC1 (configuration not stated)	–	700	–	–	–	–	3900	5.6	–	–	–	–
CC(C(=O)Nc1ccc2c(c1)C(N1CCOCC1)CCC2)(C(F)(F)F)C(F)(F)F (stereo in doubt; 43)	–	10	41	–	–	–	3400	–	–	–	–	–
Cc1ccc(C(=O)NC2C(C)(C)[C@@H]3CC[C@@]2(C)C3)cc1CCN1CCOCC1 (some centres not stated)	–	45	64	–	–	–	1400	31	–	–	–	–
Cc1c(CN2CCOCC2)cc(NC(=O)C2CCCCC2C)cc1C(F)(F)F (configuration not stated)	–	17	42	2	2	–	110	6.5	–	–	–	–
Cc1ccc(C(=O)NC2C(C)(C)[C@@H]3CC[C@@]2(C)C3)cc1C(=O)N1CCOCC1 (some centres not stated)	–	1200	–	26	–	–	> 5000	–	–	–	–	–
Cc1ccc(NC(=O)C(C)(C(F)(F)F)C(F)(F)F)cc1CN1CCOCC1	–	16	14	0.9	42	–	6300	390	–	–	–	–
CC(C(=O)Nc1ccc2c(c1)C(N1CCOCC1)CCC2)(C(F)(F)F)C(F)(F)F (single isomer, unassigned; enantiomer 2)	–	120	72	–	–	–	> 5000	–	–	–	–	–
Cc1cc(C)c(NC(=O)C2CCCCC2C)cc1CN1CCOCC1 (configuration not stated)	14	440	590	67	49	–	–	–	–	–	–	–
Cc1cc(NC(=O)C(C)(C(F)(F)F)C(F)(F)F)cc(CN2CCOCC2)c1C	–	2.7	5.5	3.1	31	–	500	190	Active	Active	inactive	Non-toxic; also recorded: Not Active
Cc1ccc(C(=O)NC2C(C)(C)[C@@H]3CC[C@@]2(C)C3)cc1CN1CCOCC1 (some centres not stated)	–	19	42	–	–	–	1100	58	–	–	–	–
Cc1cc(NC(=O)C2CCCCC2C)cc(CN2CCOCC2)c1C (configuration not stated)	–	8.6	21	1	32	–	540	63	–	–	–	–
